The values below come from ChEMBL document CHEMBL1123534, “Synthesis and renal vasodilator activity of 2-chlorodopamine and N-substituted derivatives” (1986).

Assay [1] relates to Canis familiaris. The experiment in a line: Effect of compound on the renal blood flow (RBF) in alpha-blocked anesthetized dogs at a dose of 100 nmol after SCH 23390. It is filed as functional, Canis lupus familiaris, Kidney. In outline:
(§1)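 Phenoxybenzamine α-blocked anesthetized dogs, N=4-5/group (dopamine N=18). Doses given as renal-artery boluses; Δ renal blood flow in mL/min, mean ± SEM. SCH 23390 infused at 0.5 µg/kg/min iv, with doses repeated 5 min after infusion onset. After ≥1.5 h recovery, propranolol was given at 0.5 mg/kg ia over 15 min. The combined condition repeated SCH 23390 infusion with propranolol present.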

Assay [2] deals with Canis familiaris. The experiment in a line: Effect of compound on the renal blood flow (RBF) in alpha-blocked anesthetized dogs at a dose of 100 nmol after propranolol. It is filed as functional, Canis lupus familiaris, Kidney. In outline: as §1
The subject of assay [3] is Canis familiaris. The experiment in a line: Compound was tested for the renal vasodilatory activity in anesthetized dog. It counts as functional, Canis lupus familiaris. On the set-up: unit not given here. In outline:
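Dogs anesthetized and α-blocked with phenoxybenzamine, with saline infused iv during blockade. Four ascending bolus doses (3-10000 nmol) given into the renal artery in 0.2 mL isotonic saline, one test compound per dog. Maximal rise in renal blood flow was taken as % of each dog's response to 100 nmol dopamine. ED30 is the dose raising flow by 30%.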

Assay [4] deals with Canis familiaris. Briefly: Effect of compound on the renal blood flow (RBF) in alpha-blocked anesthetized dogs at a dose of 1000 nmol after SCH 23390+propranolol. It counts as functional, Canis lupus familiaris, Kidney. The procedure, abridged:
as §1

The subject of assay [5] is Canis familiaris. The experiment in a line: Effect of compound on the renal blood flow (RBF) in alpha-blocked anesthetized dogs at a dose of 300 nmol after SCH 23390. It is filed as functional, Canis lupus familiaris, Kidney. In outline: as §1
The subject of assay [6] is Canis familiaris. Briefly: Effect of compound on the renal blood flow (RBF) in alpha-blocked anesthetized dogs at a dose of 1000 nmol after SCH 23390. It counts as functional, Canis lupus familiaris, Kidney. The procedure, abridged: as §1
Assay [7] concerns Canis familiaris. The experiment in a line: Effect of compound on the renal blood flow (RBF) in alpha-blocked anesthetized dogs at a dose of 1000 nmol after propranolol. It is filed as functional, Canis lupus familiaris, Kidney. In outline: as §1
In assay [8] the test system is Canis familiaris. The experiment in a line: Effect of compound on the renal blood flow (RBF) in alpha-blocked anesthetized dogs at a dose of 300 nmol after propranolol. It is filed as functional, Canis lupus familiaris, Kidney. The procedure, abridged: as §1
The test system of assay [9] is Canis familiaris. The experiment in a line: Effect of compound on the renal blood flow (RBF) in alpha-blocked anesthetized dogs at a dose of 300 nmol after SCH 23390+propranolol. It counts as functional, Canis lupus familiaris, Kidney. The procedure, abridged:
as §1

Assay [10] has as its system Canis familiaris. Briefly: Effect of compound on the renal blood flow (RBF) in alpha-blocked anesthetized dogs at a dose of 3000 nmol after SCH 23390. It counts as functional, Canis lupus familiaris, Kidney. In outline:
as §1

Assay [11] concerns Canis familiaris. The experiment in a line: Effect of compound on the renal blood flow (RBF) in alpha-blocked anesthetized dogs at a dose of 10000 nmol after SCH 23390+propranolol. It counts as functional, Canis lupus familiaris, Kidney. The procedure, abridged: as §1
For assay [12], the system named is Canis familiaris. The experiment in a line: Effect of compound on the renal blood flow (RBF) in alpha-blocked anesthetized dogs at a dose of 3000 nmol after SCH 23390+propranolol. It is filed as functional, Canis lupus familiaris, Kidney. In outline: as §1
Assay [13] concerns Canis familiaris. The experiment in a line: Effect of compound on the renal blood flow (RBF) in alpha-blocked anesthetized dogs at a dose of 10000 nmol after SCH 23390. It counts as functional, Canis lupus familiaris, Kidney. In outline:
as §1

Assay [14] has as its system Canis familiaris. Briefly: Effect of compound on the renal blood flow (RBF) in alpha-blocked anesthetized dogs at a dose of 3000 nmol after propranolol. It is filed as functional, Canis lupus familiaris, Kidney. The procedure, abridged:
as §1

The subject of assay [15] is Canis familiaris. Briefly: Effect of compound on the renal blood flow (RBF) in alpha-blocked anesthetized dogs at a dose of 10000 nmol after propranolol. It is filed as functional, Canis lupus familiaris, Kidney. In outline:
as §1

The test system of assay [16] is Canis familiaris. The experiment in a line: Effect of compound on the renal blood flow (RBF) in alpha-blocked anesthetized dogs at a dose of 100 nmol after SCH 23390+propranolol. It is filed as functional, Canis lupus familiaris, Kidney. In outline:
as §1

For the compound `Cl.NCCc1ccc(O)c(O)c1Cl`, the results for the RBF in the assay on Canis familiaris [1] and with Canis familiaris [2] were 4 mL/min and 43 mL/min, respectively. The compound further returned an ED30 with Canis familiaris [3] of 13.5.
On to `CCNCCc1ccc(O)c(O)c1Cl.Cl`, for which the RBF came to 2 mL/min in the assay on Canis familiaris [4]; 22 mL/min with Canis familiaris [5]; 32 mL/min in the assay with Canis familiaris [6]; 40 mL/min in the assay with Canis familiaris [7]; 25 mL/min in the assay on Canis familiaris [8]; 2 mL/min in the assay on Canis familiaris [9]. In the assay on Canis familiaris [3], this compound came in with an ED30 of 67.4.
`CCCNCCc1ccc(O)c(O)c1Cl.Cl`: the RBF in the assay on Canis familiaris [10] is 11 mL/min; with Canis familiaris [11], 5 mL/min; in the assay with Canis familiaris [12], 2 mL/min; in the assay on Canis familiaris [13], 17 mL/min; in the assay with Canis familiaris [14], 11 mL/min; in the assay with Canis familiaris [15] it was 17 mL/min. The ED30 in the assay on Canis familiaris [3] stood at 2166.
Consider `CNCCc1ccc(O)c(O)c1Cl.Cl`, for which the RBF in the assay on Canis familiaris [1] is 8 mL/min; in the assay on Canis familiaris [5], 15 mL/min; in the assay on Canis familiaris [8] it was 49 mL/min; in the assay with Canis familiaris [2] it was 34 mL/min. Further, the ED30 in the assay on Canis familiaris [3] is 11.5.
Regarding `NCCc1ccc(O)c(O)c1` [DOPAMINE], the RBF with Canis familiaris [1] came to 15 mL/min; in the assay with Canis familiaris [16], 14 mL/min; with Canis familiaris [2], 69 mL/min.
